Activity calls are given as the source filed them. No cut-off for these calls is given here.
Legend:
K562 [1] = experiment: Induction of necrosis in human K562 cells incubated for 72 hrs by annexin V FITC and propidium iodide staining based flow cytometry relative to control; format: functional; parameters: concentration or dose not given beside the values
How it was run: (§1)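 K562 cells treated for 72 h, stained with Annexin V-FITC/propidium iodide and analysed by flow cytometry. Apoptotic, necrotic and live fractions scored as percent of gated cells; specific apoptosis and specific necrosis calculated from these counts.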

K562 [2] = experiment: Cell cycle arrest in human K562 cells assessed as decrease in cell accumulation at G2/M phase incubated for 72 hrs by propidium iodide staining based flow cytometry relative to tiazofurin; format: functional
How it was run: (§2)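 Exponentially growing K562 cells treated for 24 or 72 h, untreated cells as control; cells stained with propidium iodide and DNA content read by flow cytometry. Phase distribution (subG1, G0/G1, S, G2/M) taken from one-parameter histograms, subG1 scored as hypodiploid, apoptotic cells.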

K562 [3] = experiment: Antiproliferative activity against human K562 cells assessed as reduction in cell growth incubated for 72 hrs by MTT assay; format: functional, cell-based; settings: K562, 72 h
How it was run: (§3)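 Colorimetric MTT assay on human tumour lines K562 (chronic myeloid leukemia), HL-60 (promyelocytic leukemia), Jurkat (T cell leukemia), Raji (Burkitt's lymphoma), HT-29 (colorectal adenocarcinoma), HeLa (cervix adenocarcinoma) and normal lung fibroblast MRC-5; cells exposed to compounds for 72 h.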

HeLa [4] = experiment: Antiproliferative activity against human HeLa cells assessed as reduction in cell growth incubated for 72 hrs by MTT assay; format: functional, cell-based
How it was run: (§4)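 Colorimetric MTT assay on human tumour lines K562 (chronic myeloid leukemia), HL-60 (promyelocytic leukemia), Jurkat (T cell leukemia), Raji (Burkitt's lymphoma), HT-29 (colorectal adenocarcinoma), HeLa (cervix adenocarcinoma) and normal lung fibroblast MRC-5; cells exposed to compounds for 72 h. IC50 taken as concentration giving 50% growth inhibition versus untreated control.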

K562 [5] = experiment: Induction of apoptosis in human K562 cells assessed as 32 kDa Caspase 3 precursor level incubated for 72 hrs by Western blot analysis (reference value: 100%); format: functional
How it was run: (§5)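 K562 cells treated for 72 h; Bcl-2, BAX, caspase 3 precursor (32 kDa), caspase 3 active subunit (18 kDa) and PARP (112 and 85 kDa) measured by Western blot and expressed as % of untreated control.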

Jurkat [6] = experiment: Potency index, ratio of doxorubicin IC50 to compound IC50 for cytotoxicity against human Jurkat cells incubated for 72 hrs by MTT assay; format: functional
Raji [7] = experiment: Antiproliferative activity against human Raji cells assessed as reduction in cell growth incubated for 72 hrs by MTT assay; format: functional, cell-based; how it was run: as §3
HL-60 [8] = experiment: Antiproliferative activity against human HL60 cells assessed as reduction in cell growth incubated for 72 hrs by MTT assay; format: functional, cell-based; settings: HL-60, 72 h; how it was run: as §4
K562 [9] = experiment: Cell cycle arrest in human K562 cells assessed as accumulation in SubG1 phase incubated for 72 hrs by propidium iodide staining based flow cytometry (reference value: 3.07%); format: functional; how it was run: as §2
K562 [10] = experiment: Induction of apoptosis in human K562 cells assessed as 18 kDa Caspase 3 active subunit level incubated for 72 hrs by Western blot analysis (reference value: 100%); format: functional; how it was run: as §5
K562 [11] = experiment: Cell cycle arrest in human K562 cells assessed as accumulation in S phase incubated for 24 hrs by propidium iodide staining based flow cytometry (reference value: 48.38%); format: functional; how it was run: as §2
K562 [12] = experiment: Genotoxicity in human K562 cells assessed as increase in DNA damage at cytotoxic IC50 incubated for 72 hrs by comet assay; format: toxicity, cell-based; settings: k562, 72 h
How it was run: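 Modified alkaline comet assay: cells set in agarose on slides, electrophoresed horizontally, stained with ethidium bromide and imaged by fluorescence microscopy. 50 comets scored per sample; mean tail moment used as the DNA-damage measure.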

K562 [13] = experiment: Induction of apoptosis in human K562 cells assessed as 112 kDa PARP level incubated for 72 hrs by Western blot analysis (reference value: 100%); format: functional; how it was run: as §5
Jurkat [14] = experiment: Antiproliferative activity against human Jurkat cells assessed as reduction in cell growth incubated for 72 hrs by MTT assay; format: functional, cell-based; how it was run: as §4
K562 [15] = experiment: Induction of apoptosis in human K562 cells assessed as Bax level incubated for 72 hrs by Western blot analysis (reference value: 100%); format: functional; how it was run: as §5
HT-29 [16] = experiment: Antiproliferative activity against human HT-29 cells assessed as reduction in cell growth incubated for 72 hrs by MTT assay; format: functional, cell-based; settings: HT-29, 72 h; how it was run: as §4
K562 [17] = experiment: Cell cycle arrest in human K562 cells assessed as accumulation in sub-G1 phase incubated for 24 hrs by propidium iodide staining based flow cytometry (reference value: 1.05%); format: functional; how it was run: as §2
K562 [18] = experiment: Cell cycle arrest in human K562 cells assessed as accumulation in G0/G1 phase incubated for 24 hrs by propidium iodide staining based flow cytometry (reference value: 36.28%); format: functional; how it was run: as §2
K562 [19] = experiment: Induction of apoptosis in human K562 cells incubated for 24 hrs by annexin V FITC and propidium iodide staining based flow cytometry relative to control; format: functional; parameters: concentration or dose not given beside the values
K562 [20] = experiment: Cell cycle arrest in human K562 cells assessed as accumulation in S phase incubated for 72 hrs by propidium iodide staining based flow cytometry (reference value: 36.05%); format: functional; how it was run: as §2
K562 [21] = experiment: Induction of necrosis in human K562 cells incubated for 24 hrs by annexin V FITC and propidium iodide staining based flow cytometry relative to control; format: functional; parameters: concentration or dose not given beside the values
K562 [22] = experiment: Induction of apoptosis in human K562 cells assessed as 85 kDa PARP level incubated for 72 hrs by Western blot analysis (reference value: 100%); format: functional; how it was run: as §5
K562 [23] = experiment: Induction of apoptosis in human K562 cells assessed as reduction in cell membrane integrity at cytotoxic IC50 incubated for 72 hrs by acridine orange and ethidium bromide double staining based fluorescence microscopy; format: functional
K562 [24] = experiment: Cell cycle arrest in human K562 cells assessed as accumulation in G2/M phase incubated for 24 hrs by propidium iodide staining based flow cytometry (reference value: 14.29%); format: functional; how it was run: as §2
K562 [25] = experiment: Induction of apoptosis in human K562 cells assessed as Bcl2 level incubated for 72 hrs by Western blot analysis (reference value: 100%); format: functional; how it was run: as §5
Jurkat [26] = experiment: Potency index, ratio of tiazofurin IC50 to compound IC50 for cytotoxicity against human Jurkat cells incubated for 72 hrs by MTT assay; format: functional
Raji [27] = experiment: Potency index, ratio of tiazofurin IC50 to compound IC50 for cytotoxicity against human Raji cells incubated for 72 hrs by MTT assay; format: functional
MRC5 = experiment: Cytotoxicity against human MRC5 cells assessed as reduction in cell viability incubated for 72 hrs by MTT assay; format: cell-based; settings: MRC5, 72 h; how it was run: as §3
K562 [28] = experiment: Cell cycle arrest in human K562 cells assessed as accumulation in G2/M phase incubated for 72 hrs by propidium iodide staining based flow cytometry (reference value: 15.45%); format: functional; how it was run: as §2
K562 [29] = experiment: Induction of apoptosis in human K562 cells incubated for 72 hrs by annexin V FITC and propidium iodide staining based flow cytometry relative to control; format: functional; parameters: concentration or dose not given beside the values; how it was run: as §1
K562 [30] = experiment: Cell cycle arrest in human K562 cells assessed as accumulation in G0/G1 phase incubated for 72 hrs by propidium iodide staining based flow cytometry (reference value: 45.43%); format: functional; how it was run: as §2
Raji [31] = experiment: Potency index, ratio of doxorubicin IC50 to compound IC50 for cytotoxicity against human Raji cells incubated for 72 hrs by MTT assay; format: functional
HT-29 [32] = experiment: Potency index, ratio of doxorubicin IC50 to compound IC50 for cytotoxicity against human HT-29 cells incubated for 72 hrs by MTT assay; format: functional
K562 [33] = experiment: Potency index, ratio of tiazofurin IC50 to compound IC50 for cytotoxicity against human K562 cells incubated for 72 hrs by MTT assay; format: functional
HT-29 [34] = experiment: Potency index, ratio of tiazofurin IC50 to compound IC50 for cytotoxicity against human HT-29 cells incubated for 72 hrs by MTT assay; format: functional
K562 [35] = experiment: Potency index, ratio of doxorubicin IC50 to compound IC50 for cytotoxicity against human K562 cells incubated for 72 hrs by MTT assay; format: functional
HeLa [36] = experiment: Potency index, ratio of doxorubicin IC50 to compound IC50 for cytotoxicity against human HeLa cells incubated for 72 hrs by MTT assay; format: functional
HeLa [37] = experiment: Potency index, ratio of tiazofurin IC50 to compound IC50 for cytotoxicity against human HeLa cells incubated for 72 hrs by MTT assay; format: functional
HL-60 [38] = experiment: Potency index, ratio of doxorubicin IC50 to compound IC50 for cytotoxicity against human HL60 cells incubated for 72 hrs by MTT assay; format: functional
HL-60 [39] = experiment: Potency index, ratio of tiazofurin IC50 to compound IC50 for cytotoxicity against human HL60 cells incubated for 72 hrs by MTT assay; format: functional

SMILES	Activity (K562 [1]) [%]	fold change (FC) (K562 [2])	Activity (K562 [5]) [%]	Activity (K562 [9]) [%]	Activity (K562 [10]) [%]	Activity (K562 [11]) [%]	Activity (K562 [12])	Activity (K562 [13]) [%]	Activity (K562 [15]) [%]	Activity (K562 [17]) [%]	Activity (K562 [18]) [%]	Activity (K562 [19]) [%]	Activity (K562 [20]) [%]	Activity (K562 [21]) [%]	Activity (K562 [22]) [%]	Activity (K562 [23])	Activity (K562 [24]) [%]	Activity (K562 [25]) [%]	Activity (K562 [28]) [%]	Activity (K562 [29]) [%]	other results
CC(=O)N[C@@H]1[C@@H](O)[C@H](c2nc(C(N)=O)cs2)O[C@@H]1CO	14.11	2 - 2.4	432.96	1.9	87.05	49.42	Toxic	336.99	126.68	9.84	36.27	27.17	41.58	8.55	364.31	Active	4.47	274.16	13.22	10.14	IC50 (K562 [3]): 340 nM; IC50 (HeLa [4]): > 100000 nM; Ratio IC50 (Jurkat [6]): 4; IC50 (Raji [7]): 3.9 nM; IC50 (HL-60 [8]): 3770 nM; IC50 (Jurkat [14]): 7.2 nM; IC50 (HT-29 [16]): 260 nM; Ratio IC50 (Jurkat [26]): 5; Ratio IC50 (Raji [27]): 1353 - 1354; IC50 (MRC5): 42400 nM; Activity (K562 [30]): 43.3%; Ratio IC50 (Raji [31]): 764
NC(=O)c1csc([C@@H]2O[C@H](CO)[C@H](N)[C@H]2O)n1	20.43	2 - 2.4	1465.64	12.78	172.46	35.75	Toxic	84.76	240.62	3.87	55.65	6.35	32.99	-0.99	104.95	Active	4.72	164.9	13.77	34.37	IC50 (K562 [3]): 35 nM; IC50 (HeLa [4]): 12 nM; Ratio IC50 (Jurkat [6]): 5 - 30; IC50 (Raji [7]): 3850 nM; IC50 (HL-60 [8]): 9390 nM; Ratio IC50 (HT-29 [32]): 5 - 30; IC50 (Jurkat [14]): 3.6 nM; IC50 (HT-29 [16]): 5 nM; Ratio IC50 (Jurkat [26]): 11 - 318; Ratio IC50 (K562 [33]): 11 - 318; IC50 (MRC5): > 100000 nM; Ratio IC50 (HT-29 [34]): 11 - 318; Ratio IC50 (K562 [35]): 5 - 30; Ratio IC50 (HeLa [36]): 5 - 30; Activity (K562 [30]): 40.45%; Ratio IC50 (HeLa [37]): 11 - 318
NC(=O)c1csc([C@@H]2O[C@H](CO)[C@H](O)[C@H]2O)n1	21.08	2 - 2.4	4433.8	13.6	230.09	51	Toxic	665.4	180.18	2.39	38.15	11.28	32.94	5.36	552.68	Active	8.45	436.51	11.6	16.69	Ratio IC50 (HL-60 [38]): 7; Ratio IC50 (HL-60 [39]): 2 - 48; Ratio IC50 (K562 [33]): 2 - 48; Ratio IC50 (Raji [27]): 2 - 48; Ratio IC50 (K562 [35]): 2; Activity (K562 [30]): 41.86%; Ratio IC50 (HeLa [37]): 2 - 48

From ChEMBL document CHEMBL4406856, “Structure based design, synthesis and in vitro antitumour activity of tiazofurin stereoisomers with nitrogen functions at the C-2' or C-3' positions” (Eur J Med Chem, 2019)
